# Source: PubChem (several laboratories)
# PG9 binder: binds the HIV-1 gp120 antibody PG9 | inhibition, % at 6.7 µM | 0.43% of 360,000 active | TR-FRET gp120-PG9 antibody binding; in the data active means inhibition above about 8.5%
# NR1D1 modulator: Rev-erb alpha (human) modulation | AID 1259318 | 0.79% of 370,000 active | P20393 | activity, % at 10 µM | Rev-erbα–FITC-DNA binding, fluorescence polarization, 90 min;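 active means activity above about 14%, limit read from the data; passing the limit was not always enough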;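 further: 0% = DMSO wells with 35 nM protein and 100% = DMSO wells with 750 nM protein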
# PKA-R1A act: PKA-R1A complex activation | 0.083% of 340,000 active | PKA-R1A dissociation, Cy5-IP20 fluorescence polarization; scaled: DMSO 0%, 113 µM cGMP 100% | activation, % at 11.4 µM | P00514+P68181;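 active means percent activation above the mean of all tested compounds plus 3 SD, cut at about 19% in these data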;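 further: higher means more PKAc released from R1A so a rise in polarization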
# NR2E3 ag-1: human photoreceptor-specific nuclear receptor agonism | Q9Y5X4 | CHO-S Gal4-NCOR/VP16-NR2E3 two-hybrid, luciferase | inhibition of corepressor binding, % at 3.98 µM | 0.35% of 360,000 active | AID 602229;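 active means inhibition above the mean of all tested compounds plus 3 SD, cut at about 70% in these data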;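 further: 0% = DMSO with NR2E3 transfected cells and 100% = cells lacking NR2E3 construct; higher means lower luciferase signal from less NR2E3 corepressor binding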
# PKA-R2B act: activates the human PKA-R2B holoenzyme complex; PKA-R2B holoenzyme dissociation, Cy5-IP20 fluorescence polarization; R2B truncated from residue 108, S112A mutant; 0% DMSO only, 100% 113 µM cGMP; AID 504700; activation, % at 11.4 µM; 0.079% of 340,000 active; P22694+P31323;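 active means activation above a cutoff set at the mean over all compounds plus 3 SD, cut at about 18% in these data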;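 further: higher means more holoenzyme dissociation and a rise in polarization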
# Target sequence (P31323 whole entry, looked up, other chains not shown, the tested form may be a part): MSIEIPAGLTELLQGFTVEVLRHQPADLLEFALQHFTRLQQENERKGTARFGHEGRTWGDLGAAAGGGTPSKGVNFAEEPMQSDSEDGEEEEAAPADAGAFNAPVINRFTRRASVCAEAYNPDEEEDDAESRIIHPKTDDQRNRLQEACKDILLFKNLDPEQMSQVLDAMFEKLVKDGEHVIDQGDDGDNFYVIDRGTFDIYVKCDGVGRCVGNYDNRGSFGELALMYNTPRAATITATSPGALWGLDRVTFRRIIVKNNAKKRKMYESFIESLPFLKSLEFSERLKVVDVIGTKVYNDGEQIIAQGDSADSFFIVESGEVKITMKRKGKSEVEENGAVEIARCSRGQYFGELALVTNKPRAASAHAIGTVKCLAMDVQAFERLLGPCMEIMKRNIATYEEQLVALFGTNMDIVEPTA
# NR2E3 ag-2: NR2E3 (human) agonism. 0.12% of 320,000 active. inhibition of corepressor binding, % at 4.78 µM. GST-NR2E3/biotin-RetCOR TR-FRET, 1536-well;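 active means percent inhibition above the cutoff of mean plus 3 SD of all tested compounds, set per screening campaign, cut at about 20% in these data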;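 further: 0% = DMSO wells and 100% = biotin wells as full block of FRET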
#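 Test system: GST-NR2E3 and biotin-RetCOR proteins | Quantity: 1.35 nM GST-tagged NR2E3 final | Medium: Tris pH 7.5 | Also added: 7 nM biotin-RetCOR | Dosing: Compound at 4.8 µM, single dose | Timing: 5 h at 4 °C | Detection: Time-resolved FRET | Read-out basis: Percent inhibition | Benchmarks: Biotin wells as high control, 0.6% DMSO wells as low control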
# Rev-erbA confirm: Rev-erb alpha (human) modulation, hit confirmation | shares compounds with NR1D1 modulator | Rev-erb alpha FITC-DNA binding, fluorescence polarization, 90 min | activation, % at 25 µM | 61% of 3,000 active | AID 1259319;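 active means activation at or above a set limit, or at least 3 SD above the negative control mean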;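 further: 0% = 35 nM protein with DMSO and 100% = 750 nM protein high control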
# RORg DNA counter: affects RORgamma DNA binding in a Rev-erb alpha counter-screen. IC50, µM. purified RORgamma protein-FITC-DNA binding, fluorescence polarization. AID 1259320. 8% of 910 active. shares compounds with NR1D1 modulator;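 active means Compounds whose fitted half-maximal concentration for disrupting protein-DNA binding is below 10 micromolar; the record names Rev-erb in its text, so the target is in doubt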
# The depositor's hits bear a star; i = inactive; . = no result given. In the library only some 1.6% were active in any assay of this set; here they are far more common.
SMILES,PG9 binder,NR1D1 modulator,PKA-R1A act,NR2E3 ag-1,PKA-R2B act,NR2E3 ag-2,Rev-erbA confirm,others
Cc1cc2ccccc2nc1SCC(=O)N1c2ccccc2CC1C (configuration not stated),0.8,146.5*,-5.3,-1.9,-0.1,3.9,-1.7,
Cc1cccn2c(=O)c3cc(C(=O)NC4CCS(=O)(=O)C4)n(Cc4ccccc4)c3nc12 (configuration not stated),3.7,43.6*,-4.3,1.0,-1.5,5.3,14.0,
N#CC(C#N)=C1C=C2C=C(N3CCCCCC3)CCC2CC1 (configuration not stated),-9.9,272.8*,4.5,-16.0,-3.6,.,167.3*,RORg DNA counter=>40
COc1cc(/C=C(\C#N)C(=O)Nc2cc(C(F)(F)F)ccc2Cl)ccc1OCC(=O)Nc1cccc(C(F)(F)F)c1,-1.1,34.0*,-19.2,22.5,-17.3,5.8,19.0*,
FC(F)(F)c1nc(-c2ccncc2)ncc1-c1nnnn1-c1ccccc1,0.1,.,-10.4,14.8,7.4,-0.3,.,
Oc1ccccc1-c1nnc(-c2ccc(C(F)(F)F)cc2)o1,1.2,39.1*,-5.1,-37.4,-8.9,-3.1,22.8*,
CCCCCOc1ccc(C2C(C(=O)c3ccc(C)o3)=C(O)C(=O)N2c2cc(C)on2)cc1 (configuration not stated),5.9,-4.7,-8.5,18.3,-3.4,6.4,.,
Cc1ccc(Nc2nc(N)c([N+](=O)[O-])c(N3CCC(C)CC3)n2)cc1C,-1.4,-2.9,-2.2,-14.1,-8.7,-0.1,.,
Clc1ccc([C@H]2OC[C@@]3(CNCCc4c[nH]c5ccccc45)CS[C@H](c4ccc(Cl)cc4)N23)cc1,.,-1.4,.,.,.,.,.,
C=CCN1C(=O)[C@@H](CC(=O)NCc2cccc3ccccc23)[C@]2(C(=O)OCC)CCCCC/C=C/12,.,7.5,.,.,.,.,.,
c1ccc(-c2nc3ccccc3c3nc4ccccc4n23)cc1,-0.1,21.8*,6.2,-27.6,0.5,-1.3,-2.5,
O=c1[nH]c(-c2ccc3c(c2)OCO3)nc2c1sc(=S)n2-c1ccccc1,-1.9,76.0*,-4.0,-23.6,-1.7,3.1,17.9,
COc1ccc(C(CNC(=O)c2ccc(OCc3ccccc3)cc2)N2CCOCC2)cc1 (configuration not stated),0.1,-0.8,0.8,-32.7,-1.6,-2.8,.,
O=C(NCc1ccccc1)C(c1cc2ccccc2o1)n1c(=O)c(-c2ccccc2)nc2ccccc21 (configuration not stated),-2.0,46.9*,.,.,.,.,28.0*,RORg DNA counter=>40
O=C(NCCSc1ccccc1)c1ccc(Br)cc1,0.3,1.8,-4.3,-146.1,-1.9,-0.7,.,
CCN1/C(=C/C=C/c2sc3ccccc3[n+]2CC)Sc2ccccc21,.,.,-14.6,19.9,-12.2,1.0,.,
Cc1cc(C)c2c(n1)sc1c(-c3ccccc3)c(C#N)c(N)nc12,3.3,23.1*,6.2,-2.5,-3.7,0.8,4.2,
CC(=O)c1c(N2CCOCC2)nc2ccc(Cl)cc2c1-c1ccccc1,-0.4,30.5*,-16.0,-7.3,-9.9,2.4,28.3*,
CCCC(=O)Nc1cc(C)c2c(=O)oc3ccccc3c2n1,-1.2,-2.7,-7.7,10.4,-7.0,3.4,.,
Cc1cnc(NC(=O)c2cc3c(C)nn(-c4ccccc4)c3s2)s1,7.6,40.4*,-9.2,2.7,-8.8,-0.9,35.2*,RORg DNA counter=>40
O=C(c1ccc(F)cc1)c1ccc(-c2ccc(F)cc2)nc1,8.2,27.5*,-5.4,-5.6,7.4,5.8,12.1,
COc1ccc(-n2c3c(cc(C(=O)Nc4cccc(C)n4)c2=O)C(=O)CC(C)(C)C3)cc1,-3.0,33.2*,-0.8,-19.7,-1.8,-5.2,13.8,
Cc1ccsc1C(=O)N1CCC1(C)C(=O)Nc1cccc(C#N)c1 (configuration not stated),-2.7,-4.0,.,8.3,.,.,.,
CN(C)c1ccc(C=c2c3cc(O)ccc3n3c2cc(-c2ccccc2)[n+]3C)cc1,-16.0,22.3*,-4.8,-3.6,6.5,.,-1.8,
Cc1ccc(-n2c(SCC(=O)Nc3ccc4c(c3)OCCO4)nnc2-c2ccccn2)cc1,.,-4.4,.,.,.,.,.,
SMILES,PG9 binder,NR1D1 modulator,PKA-R1A act,NR2E3 ag-1,PKA-R2B act,NR2E3 ag-2,Rev-erbA confirm,others
O=S(=O)(CC1NCCc2ccccc21)NCCc1ccccc1 (configuration not stated),.,7.3,.,.,.,.,.,
O=C(Cn1cc(C(F)(F)F)cc(Cl)c1=O)Nc1cccc(Cl)c1,-0.1,10.5,4.7,12.2,-0.3,0.8,.,
COC(=O)C1CCN(C(=O)CCn2nnc(-c3cccs3)n2)CC1,.,-2.3,.,.,.,.,.,
CCc1nnc(NC(=O)CSc2ncnc3c2oc2ccccc23)s1,-2.7,98.0*,7.5,-19.4,15.5,4.1,20.5*,
Cc1ccccc1N1CCN(CCc2nnc3n2CCCC3)CC1,.,-1.9,.,.,.,.,.,
CCc1noc(C)c1C(=O)Nc1nc(-c2ccc(F)cc2)c(C)s1,0.9,-0.8,-8.0,-19.1,-10.2,-0.3,.,
CC(C)COc1ccc(C(=O)Nc2scc(-c3ccc(Cl)cc3Cl)c2C(N)=O)cc1,-1.9,31.5*,-14.1,-9.3,-0.2,0.8,29.4*,
CCOC(=O)c1c(-c2ccc(C)s2)csc1NC(=O)c1cccs1,-0.6,49.5*,-4.3,-29.3,-4.7,2.7,24.6*,
O=C(NCCc1ccccc1Cl)[C@@H]1CCCN1C(=O)[C@@H](NC(=O)N1CCOCC1)C1CCCCC1,-0.2,5.3,.,.,.,.,.,
COCCn1c(=NC(=O)CCS(=O)(=O)c2ccccc2)sc2cc(C(=O)OC)ccc21,1.8,204.5*,-5.9,-18.1,3.8,4.5,137.3*,RORg DNA counter=>40
CCCCCCn1c(-c2ccc(Cl)cc2Cl)csc1=Nc1ccccc1,.,1.6,.,.,.,.,.,
O=C(NC1CCCCN(Cc2cccc(C(F)(F)F)c2)C1=O)c1ccc(Cl)c(Cl)c1 (configuration not stated),.,3.4,.,.,.,.,.,
CCCCc1cc(=O)oc2c(CN(C)C)c(O)ccc12,3.2,-5.1,-3.0,-11.5,1.4,-2.5,.,
CC(=O)CC[C@H]1CC[C@]2(CCCN(C(=O)c3ccccc3)C2)O1,.,6.1,.,.,.,.,.,
CCCCCc1ccc(OCCCC[n+]2cccc(C)c2)c(CCCCC)c1,-0.2,21.1*,2.0,-4.6,3.0,1.5,27.6*,
CC(C)NC(=O)N[C@H]1C[C@@H]2O[C@H](CO)CC[C@@H]2O[C@@H]1CCc1ccc(-c2ccc(F)cc2)cc1,.,-3.3,.,.,.,.,.,
COc1ccc(NC(=O)CSc2nnc(-c3cccs3)o2)cc1Cl,.,0.5,.,.,.,.,.,
COc1ccc(NC(=O)COc2nc3ccccc3nc2N2CCOCC2)c(OC)c1,-3.8,23.9*,1.3,-7.5,6.8,2.3,10.4,
COc1cc(NC(=O)c2ccc(-c3ccc(F)c(F)c3)c3ccoc23)cc(OC)c1OC,-0.7,17.7*,.,-15.9,.,.,-0.5,
